ChEMBL document CHEMBL2021769, “Isolation, structure elucidation, and biological evaluation of 16,23-epoxycucurbitacin constituents from Eleaocarpus chinensis” (J Nat Prod, 2012)
The source made the active and inactive calls. The calls are words filed in the database; no cut-off is given here.

Legend:
HT-29 [1] = test: Cytotoxicity against human HT-29 cells after 3 days by sulforhodamine B assay; assay type: functional, cell-based; conditions: HT-29, 72 h
HT-29 [2] = test: Cytotoxicity against human HT-29 cells after 3 days by mitochondrial transmembrane potential assay; assay type: functional, cell-based; conditions: HT-29, 72 h
HT-29 [3] = test: Antitumor activity against human HT-29 cells xenografted in immunodeficient NCr nu/nu mouse assessed as inhibition of tumor growth at 0.5 to 10 mg/kg, ip dosed as four daily injections on day 3,4,5 and 6 followed by fiber retrieval on day 7 by in-vivo hollow fiber assay; assay type: functional, organism-based
In short: (§1)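 Murine hollow fiber model, ip route; fibers loaded per fiber with HT29 1 × 10⁶, MCF-7 5 × 10⁶, or MDA-MB-435 1 × 10⁶ cells. Dosing 0.5 to 10 mg/kg per day for four days in 5% EtOH/5% Tween 80 in physiologic saline; paclitaxel positive control at 2.0 mg/kg per day for four days. Proliferation inhibition assessed in each cell type.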

MCF7 = test: Antitumor activity against human MCF7 cells xenografted in immunodeficient NCr nu/nu mouse assessed as inhibition of tumor growth at 0.5 to 10 mg/kg, ip dosed as four daily injections on day 3,4,5 and 6 followed by fiber retrieval on day 7 by in-vivo hollow fiber assay; assay type: functional, organism-based; in short: as §1
MDA-MB-435 = test: Antitumor activity against human MDA-MB-435 cells xenografted in immunodeficient NCr nu/nu mouse assessed as inhibition of tumor growth at 0.5 to 10 mg/kg, ip dosed as four daily injections on day 3,4,5 and 6 followed by fiber retrieval on day 7 by in-vivo hollow fiber assay; assay type: functional, organism-based; in short: as §1

| Structure (SMILES) | IC50 (HT-29 [1]) [nM] | IC50 (HT-29 [2]) [nM] | other results |
| --- | --- | --- | --- |
| CC(C)(O)/C=C/C(=O)[C@](C)(O)[C@H]1[C@H](O)C[C@@]2(C)[C@@H]3CC=C4[C@@H](CC(=O)[C@H](O)C4(C)C)[C@]3(C)C(=O)C[C@]12C | 39 | > 20000 |  |
| CC(C)=C[C@H]1C[C@](C)(O)[C@H]2[C@@H](C[C@@]3(C)[C@@H]4CC=C5[C@@H](CC[C@H](O)C5(C)C)[C@]4(C)C(=O)C[C@]23C)O1 | > 10000 | > 20000 |  |
| CC(=O)OC(C)(C)/C=C/C(=O)[C@](C)(O)[C@H]1[C@H](O)C[C@@]2(C)[C@@H]3CC=C4[C@@H](C[C@H](O)[C@@H](O)C4(C)C)[C@]3(C)C(=O)C[C@]12C | 540 |  |  |
| CC(C)(O)/C=C/C(=O)[C@](C)(O)[C@H]1[C@H](O)C[C@@]2(C)[C@@H]3CC=C4[C@@H](C[C@H](O)C(=O)C4(C)C)[C@]3(C)C(=O)C[C@]12C [CUCURBITACIN D] | 120 | > 20000 |  |
| CC(C)(O)/C=C/C(=O)[C@](C)(O)[C@H]1[C@H](O)C[C@@]2(C)[C@@H]3CC=C4[C@@H](C=C(O)C(=O)C4(C)C)[C@]3(C)C(=O)C[C@]12C [CUCURBITACIN I] | 190 |  |  |
| C=C(C)[C@H](O)[C@H]1C[C@](C)(O)[C@H]2[C@@H](C[C@@]3(C)[C@@H]4CC=C5[C@@H](CC[C@H](O)C5(C)C)[C@]4(C)C(=O)C[C@]23C)O1 [ELAEOCARPUCIN A] | > 10000 | > 20000 |  |
| C=C(C)[C@@H](O)[C@H]1C[C@](C)(O)[C@H]2[C@@H](C[C@@]3(C)[C@@H]4CC=C5[C@@H](CC[C@H](O)C5(C)C)[C@]4(C)C(=O)C[C@]23C)O1 [ELAEOCARPUCIN B] | > 10000 | > 20000 |  |
| C/C(=C\[C@H]1C[C@](C)(O)[C@H]2[C@@H](C[C@@]3(C)[C@@H]4CC=C5[C@@H](CC[C@H](O)C5(C)C)[C@]4(C)C(=O)C[C@]23C)O1)CO [ELAEOCARPUCIN C] | 410 | > 20000 | inhibition (HT-29 [3]): inactive; inhibition (MCF7): inactive; inhibition (MDA-MB-435): inactive |
| C=C(C)C(=O)[C@H]1C[C@](C)(O)[C@H]2[C@@H](C[C@@]3(C)[C@@H]4CC=C5[C@@H](CC[C@H](O)C5(C)C)[C@]4(C)C(=O)C[C@]23C)O1 [ELAEOCARPUCIN D] | 5600 |  |  |
| C/C(C=O)=C\[C@H]1C[C@](C)(O)[C@H]2[C@@H](C[C@@]3(C)[C@@H]4CC=C5[C@@H](CC[C@H](O)C5(C)C)[C@]4(C)C(=O)C[C@]23C)O1 [ELAEOCARPUCIN E] | > 10000 |  |  |
| CC(C)(O)C[C@H]1C[C@](C)(O)[C@H]2[C@@H](C[C@@]3(C)[C@@H]4CC=C5[C@@H](CC[C@H](O)C5(C)C)[C@]4(C)C(=O)C[C@]23C)O1 [ELAEOCARPUCIN F] | > 10000 | > 20000 |  |
| CC(C)=C[C@@H]1O[C@@H]2C[C@@]3(C)[C@@H]4CC=C5[C@@H](CC[C@H](O)C5(C)C)[C@]4(C)C(=O)C[C@]3(C)[C@H]2[C@@](C)(O)[C@@H]1O [ELAEOCARPUCIN G] | 2900 |  |  |
| CC(C)=C[C@H]1C[C@](C)(O)[C@H]2[C@@H](C[C@@]3(C)[C@@H]4C(=O)C=C5[C@@H](CC[C@H](O)C5(C)C)[C@]4(C)C(=O)C[C@]23C)O1 [ELAEOCARPUCIN H] | 2700 |  |  |
| CC(=O)O[C@H]1C(=O)[C@@]2(C)[C@H]([C@H](OC(=O)c3ccccc3)[C@]3(O)C[C@H](OC(=O)[C@H](O)[C@@H](NC(=O)c4ccccc4)c4ccccc4)C(C)=C1C3(C)C)[C@]1(OC(C)=O)CO[C@@H]1C[C@@H]2O [PACLITAXEL] | 6 |  |  |
